# Screening data: PubChem, several laboratories
# Sampled rows, rich in hits. Any-hit rate of the full collection: about 2.3%.
# GalR3 antagonist: GalR3 antagonists in HEK293 cells, primary screen, cell-based, fluorescence readout; 0.44% of 360,000 active; Galanin receptor type 3 (Homo sapiens), O60755; inhibition, % at 3 µM; HEK293 GalR3-CNG cAMP membrane potential fluorescence; galR3 body fused to GalR1 C-terminus;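 active means inhibition above the screen-wide average plus 3 SD, cut at about 13% in these data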;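 further: forskolin and galanin both at EC90 stimulate the cells; cAMP rise reported by CNG channel membrane potential dye signal; 0% = forskolin plus galanin with DMSO and 100% = forskolin alone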
# Target sequence (O60755 1-299 limits assumed): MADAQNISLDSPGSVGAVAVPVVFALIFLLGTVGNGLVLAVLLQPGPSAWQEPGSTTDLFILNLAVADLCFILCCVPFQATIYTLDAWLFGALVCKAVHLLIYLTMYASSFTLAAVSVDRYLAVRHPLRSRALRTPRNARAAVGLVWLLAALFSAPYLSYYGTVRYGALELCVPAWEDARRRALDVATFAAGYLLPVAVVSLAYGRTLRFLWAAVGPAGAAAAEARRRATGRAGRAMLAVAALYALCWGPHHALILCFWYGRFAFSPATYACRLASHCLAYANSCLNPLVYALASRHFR
# NR2E3 ag-1: NR2E3 agonists in two-hybrid cells, primary screen, cell-based, luminescence, CHO-S, Gal4-NCOR/VP16-NR2E3 | Photoreceptor-specific nuclear receptor (Homo sapiens), Q9Y5X4 | luciferase | inhibition of corepressor binding, % at 3.98 µM | 0.35% of 360,000 active;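 active means inhibition above the mean of all tested compounds plus 3 SD, cut at about 70% in these data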;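 further: 0% = DMSO with NR2E3 transfected cells and 100% = cells lacking NR2E3 construct; higher means lower luciferase signal from less NR2E3 corepressor binding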
# Target sequence (Q9Y5X4 whole entry, looked up, the tested form may be a part): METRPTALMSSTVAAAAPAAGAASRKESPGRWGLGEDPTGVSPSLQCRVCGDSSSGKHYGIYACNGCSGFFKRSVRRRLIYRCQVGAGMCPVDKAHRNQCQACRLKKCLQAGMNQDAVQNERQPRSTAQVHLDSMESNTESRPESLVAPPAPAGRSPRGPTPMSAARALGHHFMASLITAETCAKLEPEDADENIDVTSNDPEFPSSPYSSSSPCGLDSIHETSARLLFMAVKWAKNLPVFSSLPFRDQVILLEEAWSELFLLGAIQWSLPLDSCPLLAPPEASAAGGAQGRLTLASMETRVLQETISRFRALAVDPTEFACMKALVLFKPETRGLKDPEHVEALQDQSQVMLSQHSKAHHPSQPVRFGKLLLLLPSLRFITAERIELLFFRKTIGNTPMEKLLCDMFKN
# CHT inh: inhibitors of human choline transporter CHT; 0.86% of 310,000 active; B-score at 10 µM; High affinity choline transporter 1 (Homo sapiens), Q9GZV3; CHT-expressing cells, membrane potential dye, choline response; active compounds read low;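 active means B-score over 3 SD under the library average, and starting fluorescence ratio not unusually high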;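 further: choline stimulus applied at its EC90 after an EC20 pre-addition; B-score computed on integrated fluorescence ratio after choline addition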
# CHT PAM: CHT positive allosteric modulators, primary screen, cell-based, membrane potential dye, choline EC20; CHT-expressing cells; active compounds read high; LV-AA mutant CHT in HEK293 cells; 0.49% of 310,000 active; AID 488977, 2010; B-score at 10 µM;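 active means initial fluorescence not abnormally high and integrated response B-score, plate-corrected, over 3 SD above library mean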
# COUP-TFII inh: NR2F2 transcriptional activity inhibitors, primary screen, cell-based, luciferase reporter, HEK293T, luminescence | HEK293T NGFI-A luciferase reporter | inhibition, % at 8.6 µM | 0.7% of 370,000 active | AID 686940, 2013;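 active means inhibition above a per-plate cutoff, mean inhibition of test wells between control levels plus 3 SD, cut at about 38% in these data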;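 further: cells cotransfected with COUP-TFII expression vector driving the NGFI-A reporter; 0% = median of COUP-TF2 test wells and 100% = reporter-only cells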
# NR2E3 ag-2: inhibitors of NR2E3-RetCOR corepressor binding, primary screen, NR2E3 agonist project, biochemical, TR-FRET, GST-NR2E3, biotin-RetCOR. Photoreceptor-specific nuclear receptor (Homo sapiens), Q9Y5X4. 1536-well. inhibition of corepressor binding, % at 4.78 µM. 0.12% of 320,000 active;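 active means percent inhibition above the cutoff of mean plus 3 SD of all tested compounds, set per screening campaign, cut at about 20% in these data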;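 further: 0% = DMSO wells and 100% = biotin wells as full block of FRET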
#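 Material: NR2E3–RetCOR corepressor complex | Quantity: 1.35 nM GST-tagged NR2E3 final | Schedule: 5 h at 4 °C | Replication: Singlicate compound wells | Reagent: RetCOR corepressor, biotinylated, 7 nM | Controls: Biotin wells as high control, 0.6% DMSO wells as low control | Signal: TR-FRET, Eu(K)-anti-GST donor, streptavidin-D2 acceptor, ex 340, em 617/671 nm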
# CHT inh conf: CHT inhibitors, confirmation, cell-based, membrane potential dye, duplicate; shares compounds with CHT inh; CHT activity remaining % of control (active compounds read low), % at 10 µM; 70% of 2,400 active; CHT-expressing cells, choline membrane potential dye; LV-to-AA substituted CHT, HEK293 cells; AID 493221, 2011;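 active means choline transporter activity left, mean of duplicates at 10 µM, below buffer-only control mean minus 3 SD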;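 further: depolarization triggered by choline at its EC90 following an EC20 pre-addition; 0% = hemicholinium-3 full block and 100% = buffer-only control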
# HEK293 MPD ctr: membrane potential effects in parental HEK293, counter-screen for CHT inhibitor project, cell-based, membrane potential dye. shares compounds with CHT inh. choline response; active = decrease or increase beyond buffer ±3SD. membrane potential ratio readout (active if shifted either direction beyond buffer ±3SD; no single direction) at 10 µM. 4% of 2,400 active. AID 493222, 2011;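 further: parental cells lack the transporter so any hit is non-specific; ratio is peak minus trough fluorescence over baseline after EC90 choline challenge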
# * marks the source's active call; other numbers are inactive results; i = inactive; / = not tested or not shown.
SMILES,GalR3 antagonist,NR2E3 ag-1,CHT inh,CHT PAM,COUP-TFII inh,NR2E3 ag-2,CHT inh conf,HEK293 MPD ctr
Cc1cc(C)n2nc(C(=O)NC(c3ccccc3)c3ccccc3)nc2n1,2.1,-12.7,i,i,8.1,1.0,/,/
COc1ccc(C(C(=O)NC2CCCCC2)N(C(=O)c2ccco2)c2ccccc2C(C)=O)cc1OC (stereo not given),-9.6,-19.4,-5.15*,i,-3.1,0.6,70.9%*,i
Nc1nc(SCC(=O)Nc2ccc3c(c2)OCO3)n[nH]1,-8.6,-17.8,-5.06*,i,-15.7,5.3,i,i
CSc1nc(Nc2ccc(Cl)cc2)c(C#N)c(=O)[nH]1,-5.5,-17.3,-6.1*,i,-14.5,1.0,i,i
CC(C)COc1nc2ccccc2nc1N1CCN(C)CC1,-0.5,-14.8,-5.99*,i,4.5,/,41.1%*,i
C(=N\Nc1nccc(-c2cccnc2)n1)/c1ccccc1,-0.8,-93.1,-12*,i,-29.4,1.2,i,i
COC(=O)c1cc2c(c3c4cc(C)ccc4n(C(=O)c4ccccc4)c13)C(=O)N(Cc1ccccc1)C2,-6.6,/,/,/,-10.3,/,/,/
c1ccc(-c2ccccc2OCc2nnc3n2CCC3)cc1,-6.6,10.9,-5.31*,i,10.7,0.4,59.6%*,i
O=C(CSc1nc2c(c(=O)n1-c1ccc(Cl)cc1)SCC2)N1CCCC1,-2.9,2.3,-6.81*,i,8.1,3.0,i,i
N#C/C(=N\Nc1ccc([N+](=O)[O-])cc1)C(N)=S,-3.5,2.5,-9.42*,i,-32.3,-1.4,-9.8%*,i
COc1ccc(OCC(=O)N/N=C/C=C/c2ccccc2)cc1,-5.0,-3.5,-7.93*,i,-19.1,-0.1,69.1%*,i
CC(=O)CCc1c(C)c2cccc(C)c2[nH]c1=O,1.1,10.0,i,i,-2.1,5.0,/,/
CCN(CC)CCCNC(=O)c1cn(CC)c2ccc(S(=O)(=O)N3CCc4ccccc4C3)cc2c1=O,-4.0,-10.1,-12.2*,i,-5.8,-0.6,15.1%*,i
CCCCN(C)C(=O)c1ccc(CS(=O)(=O)c2ccccc2C)o1,-2.3,-7.4,-5.32*,i,3.4,-0.7,i,i
CCc1cc2cc(C(=O)Nc3ccccc3F)sc2s1,-7.6,-21.5,i,i,-33.5,1.9,/,/
O=C(O)c1sccc1SCc1ccc(Cl)c(Cl)c1,-3.1,-17.2,i,i,9.9,0.9,/,/
O=C(Nc1ccncc1)C1COc2ccccc2O1 (stereo not given),-1.3,-4.2,i,i,13.3,1.0,/,/
CCOC(=O)c1ccc2c(c1)C1C=CCC1C(C(=O)O)N2 (stereo not given),/,/,i,i,/,8.7,/,/
C=CCN1[C@H](C#N)[C@@H](c2ccc(C#Cc3cccnc3)cc2)[C@H]1CO,/,/,/,/,6.5,/,/,/
CC(C)(C)C(=O)NC(=S)NNC(=O)C(c1ccccc1)c1ccccc1,/,32.7,-6.55*,i,/,-0.9,36.1%*,i
Cc1ccc(C(=O)C2=C(O)C(=O)N(Cc3cccnc3)C2c2ccc(Cl)cc2)o1 (stereo not given),-6.6,7.3,i,i,15.1,18.2,/,/
CC(C)c1ccc(Nc2c([N+](=O)[O-])c(=O)n(C)c3ccccc23)cc1,-1.1,-48.2,i,i,6.0,-0.5,/,/
CCN1/C(=C\C(=S)Nc2ccccc2)Sc2ccccc21,-2.6,-17.0,i,i,-6.2,-3.7,/,/
COc1ccccc1NC(=O)c1sc2nc(N3CCOCC3)c3c(c2c1N)CCCC3,6.8,-29.8,i,i,3.0,3.4,/,/
COC(=O)C1CN(C2CCCC2)CCS(=O)(=O)N1Cc1ccccc1 (stereo not given),/,/,/,/,2.1,/,/,/
SMILES,GalR3 antagonist,NR2E3 ag-1,CHT inh,CHT PAM,COUP-TFII inh,NR2E3 ag-2,CHT inh conf,HEK293 MPD ctr
COC(=O)[C@]12C[C@H](CC(=O)NCc3cccs3)C(=O)N(Cc3ccc4c(c3)OCO4)C1=C[C@H](C(C)C)O[C@@H]2C1CC1,/,/,/,/,4.9,/,/,/
C/C(=N/NC(=O)c1cccnc1)c1cccc(O)c1,/,/,/,/,-13.4,/,/,/
Cc1ccccc1Oc1ccc(NC(=O)C2CC=CCC2C(=O)O)cc1 (stereo not given),-4.3,-7.3,i,i,-8.2,3.3,/,/
O=C(NCCCn1ccnc1)c1cnn2c1NC(c1ccccc1)CC2C(F)(F)F (stereo not given),-2.9,-17.9,-13.6*,i,8.6,-0.9,9.0%*,i
O=C(On1c(-c2ccccc2)nc2ccccc2c1=O)c1ccco1,-4.7,-9.8,-9.72*,i,1.6,-0.5,57.0%*,i
COc1ccc(/C(O)=C2/C(=O)C(=O)N(c3ccccn3)C2c2cccc(Cl)c2)cc1 (stereo not given),-8.7,8.5,-5.35*,i,-36.8,9.1,59.1%*,i
Cc1cccc(NC(=O)C2CCN(S(C)(=O)=O)CC2)c1C,-10.6,1.9,-5.28*,i,5.0,1.9,i,i
O=C(NC1=N[C@@]2(C=C3CCCCC3n3c(=O)n(-c4ccccc4)c(=O)n32)CN1Cc1ccccc1)c1ccccc1 (stereo not given in full),/,/,/,/,-13.9,/,/,/
CC(C)(C)c1csc(NC(=O)c2ccccc2O)n1,-7.7,-106.6,-6.8*,i,-19.7,2.4,i,i
COc1ccc(CN2C[C@]3(C=C(C)Cn4c(=O)n(-c5ccccc5)c(=O)n43)N(C(=O)OCc3ccccc3)C2=NC(=O)c2ccccc2)c(OC)c1,/,/,/,/,-0.6,/,/,/
O=C(CS(=O)(=O)Nc1ccc(F)cc1Cl)Nc1ccc(F)cc1Cl,-8.1,7.2,-10.8*,i,14.1,-0.3,66.1%*,i
CC(=O)Nc1ccc(/C=N\NC(=O)c2cccc(S(=O)(=O)N(C)C)c2)cc1,/,/,/,/,5.0,/,/,/
Cc1ccc(CS(=O)Cc2ccc(C(=O)NC3CCC(C)CC3)o2)cc1 (stereo not given),0.0,12.4,-9.79*,i,6.4,0.1,3.4%*,i
O=S(=O)(c1cccc(S(=O)(=O)N2CCCC2)c1)N1CCCCC1,-9.4,-16.2,i,i,4.7,4.9,/,/
Cc1cccc(-c2nc(CN3CCCC(C(=O)NC4CCCC4)C3)c(C)o2)c1 (stereo not given),-3.0,17.3,-5.1*,i,11.5,4.6,i,i
